These results are taken from ChEMBL document CHEMBL4665651, “Design, synthesis, and biological evaluation of some novel 4-aminoquinazolines as Pan-PI3K inhibitors” (Bioorg Med Chem, 2019).

pIC50: −log10 of the molar value. Active and inactive are the calls of the source. The calls are words filed in the database; no cut-off is given here.

Assay [1] has as its target T1, Phosphatidylinositol 4,5-bisphosphate 3-kinase catalytic subunit delta isoform (Homo sapiens, UniProt O00329).
T1 sequence (O00329 whole entry): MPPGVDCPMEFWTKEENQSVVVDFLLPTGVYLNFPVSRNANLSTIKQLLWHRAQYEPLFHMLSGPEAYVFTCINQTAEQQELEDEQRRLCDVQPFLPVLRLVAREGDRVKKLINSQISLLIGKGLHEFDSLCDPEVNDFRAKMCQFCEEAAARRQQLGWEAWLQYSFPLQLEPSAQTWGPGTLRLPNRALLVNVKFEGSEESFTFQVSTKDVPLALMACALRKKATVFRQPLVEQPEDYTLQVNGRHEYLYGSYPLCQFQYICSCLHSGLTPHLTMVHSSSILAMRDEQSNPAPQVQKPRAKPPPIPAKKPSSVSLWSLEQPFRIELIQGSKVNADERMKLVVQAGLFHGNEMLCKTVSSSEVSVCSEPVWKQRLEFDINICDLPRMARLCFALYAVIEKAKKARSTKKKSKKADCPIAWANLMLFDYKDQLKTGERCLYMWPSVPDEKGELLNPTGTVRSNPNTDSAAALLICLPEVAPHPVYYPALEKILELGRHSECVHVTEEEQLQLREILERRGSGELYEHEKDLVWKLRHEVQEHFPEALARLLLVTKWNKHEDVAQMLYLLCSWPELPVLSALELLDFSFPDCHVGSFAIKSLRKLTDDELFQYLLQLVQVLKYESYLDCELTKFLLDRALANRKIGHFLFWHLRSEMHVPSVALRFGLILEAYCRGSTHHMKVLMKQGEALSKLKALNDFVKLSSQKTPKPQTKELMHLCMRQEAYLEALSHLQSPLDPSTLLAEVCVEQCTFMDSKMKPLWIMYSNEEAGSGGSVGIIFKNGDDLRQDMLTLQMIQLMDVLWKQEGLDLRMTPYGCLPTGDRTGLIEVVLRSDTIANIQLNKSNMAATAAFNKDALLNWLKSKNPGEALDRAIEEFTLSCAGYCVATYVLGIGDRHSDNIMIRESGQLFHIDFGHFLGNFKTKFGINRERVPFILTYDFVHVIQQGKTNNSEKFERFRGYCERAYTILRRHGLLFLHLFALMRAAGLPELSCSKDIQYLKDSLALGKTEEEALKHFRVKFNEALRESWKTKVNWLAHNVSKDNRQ
In words: Inhibition of PI3Kdelta (unknown origin) using lipid as substrate incubated for 15 mins followed by substrate addition and measured after 60 mins ADPGloTM reagent based assay. Summed up:
(§1)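 ADP-Glo luminescent readout of ADP formed. Isoforms tested: p110α/p85α, p110β/p85α, p120γ and p110δ/p85α, each in PI3K reaction buffer with lipid substrate. Enzyme preincubated with compound for 15 min at room temperature. ADP-Glo reagent added for 40 min, then detection reagent for 40 min. IC50 from normalized nonlinear dose–response fit.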

Assay [2] has as its target Phosphatidylinositol 4,5-bisphosphate 3-kinase catalytic subunit beta isoform (Homo sapiens, UniProt P42338). The assay can be described thus: Inhibition of PI3Kbeta (unknown origin) using lipid as substrate incubated for 15 mins followed by substrate addition and measured after 60 mins ADPGloTM reagent based assay. Summed up: as §1
For assay [3], the system named is MCF7. In words: Induction of apoptosis in human MCF7 cells assessed as necrotic cells at 0.4 uM incubated for 48 hrs by annexin V-FITC and propidium iodide staining based flow cytometry analysis (reference value: 0.3 %). The format is functional.
The next assay has as its system L02. In words: Cytotoxicity against human L02 cells assessed as reduction in cell viability incubated for 72 hrs by SRB assay. Format: cell-based. To be noted: L02, 72 h. Summed up:
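Normal cells exposed to a range of compound concentrations for 72 h at 37 °C in 5% CO₂. Cells TCA-fixed and viability read by SRB protein staining, normalized to day-0 and negative-control OD. IC50 from non-linear regression; values are means of triplicate measurements.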

Assay [4] relates to MCF7. In words: Induction of apoptosis in human MCF7 cells assessed as necrotic cells at 0.8 uM incubated for 48 hrs by annexin V-FITC and propidium iodide staining based flow cytometry analysis (reference value: 0.3 %). The format is functional.
Assay [5] deals with MCF7. In words: Induction of apoptosis in human MCF7 cells assessed as nuclear fragmentation at 0.2 to 0.8 uM incubated for 48 hrs by Hoechst 33342 staining based fluorescence microscopic analysis. To be noted: dose microM 0.2-0.8, time 48.0 hrs. The format is functional, cell-based. A digest of the protocol: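 MCF-7 cells seeded at 2×10⁵ per well in 6-well plates and allowed to settle 12 h. Treated 48 h, with medium-only controls. Stained with Hoechst 33342 for 30 min, washed, and nuclear morphology imaged by fluorescence microscopy.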

Sequence of Phosphatidylinositol 4,5-bisphosphate 3-kinase catalytic subunit beta isoform (P42338 whole entry, canonical isoform): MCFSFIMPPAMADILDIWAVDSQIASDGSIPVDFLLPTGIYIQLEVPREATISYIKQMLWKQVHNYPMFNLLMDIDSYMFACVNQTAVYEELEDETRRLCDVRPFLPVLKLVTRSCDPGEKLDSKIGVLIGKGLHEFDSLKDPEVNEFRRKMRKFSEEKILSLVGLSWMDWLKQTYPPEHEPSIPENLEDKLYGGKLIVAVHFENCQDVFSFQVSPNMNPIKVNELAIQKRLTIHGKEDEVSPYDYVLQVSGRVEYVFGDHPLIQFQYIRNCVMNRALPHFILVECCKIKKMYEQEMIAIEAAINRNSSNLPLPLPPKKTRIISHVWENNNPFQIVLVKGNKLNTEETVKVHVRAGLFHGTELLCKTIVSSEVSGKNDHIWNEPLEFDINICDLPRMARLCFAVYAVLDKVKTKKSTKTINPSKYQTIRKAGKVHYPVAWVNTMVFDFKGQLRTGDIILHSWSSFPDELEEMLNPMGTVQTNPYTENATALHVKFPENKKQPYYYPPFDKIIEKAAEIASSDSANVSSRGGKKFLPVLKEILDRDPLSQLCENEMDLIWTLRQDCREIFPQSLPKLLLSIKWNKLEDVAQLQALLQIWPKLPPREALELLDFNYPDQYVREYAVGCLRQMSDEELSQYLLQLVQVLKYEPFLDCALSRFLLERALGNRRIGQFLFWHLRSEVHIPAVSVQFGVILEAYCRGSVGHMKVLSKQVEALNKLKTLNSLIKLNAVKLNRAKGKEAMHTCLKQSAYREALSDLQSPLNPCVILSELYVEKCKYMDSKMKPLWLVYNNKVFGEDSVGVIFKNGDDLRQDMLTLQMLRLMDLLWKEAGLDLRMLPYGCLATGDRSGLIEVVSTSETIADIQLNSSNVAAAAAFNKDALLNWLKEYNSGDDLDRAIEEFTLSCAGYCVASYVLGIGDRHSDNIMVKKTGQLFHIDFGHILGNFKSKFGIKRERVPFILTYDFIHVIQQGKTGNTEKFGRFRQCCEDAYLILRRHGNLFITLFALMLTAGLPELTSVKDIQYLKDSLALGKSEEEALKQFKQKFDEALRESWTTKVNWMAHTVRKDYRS

Consider `COc1ncc(-c2ccc3ncnc(Nc4cnn(CCO)c4)c3c2)cc1NS(=O)(=O)c1ccc(F)cc1F`, for which the pIC50 in assay [1] is 9.32; in assay [2] it was 8.52; with L02, 4.22. The Activity in the assay on MCF7 [3] amounted to 2.6%; in the assay with MCF7 [4], 2.7%. Further, the outcome in the assay on MCF7 [5] was Active.
